Values after ≈ are worked out from the molar mass of the structure shown.
Tests used:
[1] = test system: Escherichia coli; experiment: Antibacterial activity against Escherichia coli MTCC 443 assessed as growth inhibition after 24 to 48 hrs by broth microdilution method; assay type: functional
Method in brief: (§1)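 Bacteria were grown in Mueller-Hinton broth with inoculum adjusted to 10⁸ CFU mL⁻¹ by turbidity. Compounds were serially diluted in 2% aqueous DMSO and incubated at 37 °C overnight. Growth was checked by subculture at 24 and 48 h. MIC was taken as the highest dilution with no turbidity after spot subculture.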

[2] = test system: Salmonella typhi; experiment: Antibacterial activity against Salmonella typhi MTCC 98 assessed as growth inhibition after 24 to 48 hrs by broth microdilution method; assay type: functional, Salmonella enterica subsp. enterica serovar Typhi; conditions: Salmonella enterica
[3] = test system: Bacillus subtilis; experiment: Antibacterial activity against Bacillus subtilis MTCC 441 assessed as growth inhibition after 24 to 48 hrs by broth microdilution method; assay type: functional; method in brief: as §1
[4] = test system: Candida albicans; experiment: Antifungal activity against Candida albicans MTCC 227 assessed as growth inhibition after 24 to 48 hrs by broth microdilution method; assay type: functional
Method in brief: (§2)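 Fungal nutrition used Sabouraud Dextrose broth with inoculum at 10⁸ CFU mL⁻¹ by turbidity. Serial compound dilutions were made in 2% DMSO in water. Growth was noted on subculture after 24 and 48 h. MIC was taken as the highest dilution preventing visible turbidity after spot subculture.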

[5] = test system: Streptococcus pneumoniae; experiment: Antibacterial activity against Streptococcus pneumoniae MTCC 1936 assessed as growth inhibition after 24 to 48 hrs by broth microdilution method; assay type: functional; method in brief: as §1
[6] = test system: Vibrio cholerae; experiment: Antibacterial activity against Vibrio cholerae MTCC 3906 assessed as growth inhibition after 24 to 48 hrs by broth microdilution method; assay type: functional
[7] = test system: Mycobacterium tuberculosis; experiment: Antitubercular activity against Mycobacterium tuberculosis H37Rv assessed as inhibition of colony formation at 100 ug/mL after 2 to 4 weeks by Lowensteine-Jensen method relative to control; assay type: functional
[8] = test system: Clostridium tetani; experiment: Antibacterial activity against Clostridium tetani MTCC 449 assessed as growth inhibition after 24 to 48 hrs by broth microdilution method; assay type: functional
[9] = test system: Mycobacterium tuberculosis; experiment: Antitubercular activity against Mycobacterium tuberculosis H37Rv assessed as inhibition of colony formation at 250 ug/mL after 2 to 4 weeks by Lowensteine-Jensen method relative to control; assay type: functional
[10] = test system: Plasmodium falciparum; experiment: Antimalarial activity against chloroquine/quinine sensitive Plasmodium falciparum assessed as parasite growth inhibition after 48 hrs; assay type: functional, organism-based
[11] = test system: Aspergillus fumigatus; experiment: Antifungal activity against Aspergillus fumigatus MTCC 3008 assessed as growth inhibition after 24 to 48 hrs by broth microdilution method; assay type: functional; method in brief: as §2

Row | SMILES | MIC [1] | MIC [2] | MIC [3] | MIC [4] | MIC [5] | MIC [6] | inhibition at 100 µg/mL [7] | MIC [8] | inhibition at 250 µg/mL [9] | IC50 [10] | MIC [11]
1 | Cc1nn(-c2ccccc2)c(-n2ccnc2)c1C1C(C#N)=C(N)N(c2ccc(O)cc2)C2=C1C(=O)CC(C)(C)C2 (configuration not stated) | 200 µg/mL (≈ 376 µM) | 250 µg/mL (≈ 470 µM) | 250 µg/mL (≈ 470 µM) | 500 µg/mL (≈ 941 µM) | 200 µg/mL (≈ 376 µM) | 250 µg/mL (≈ 470 µM) | 94% | 500 µg/mL (≈ 941 µM) | 94% | 1.23 µg/mL (≈ 2.31 µM) | 1000 µg/mL (≈ 1880 µM)
2 | Cc1nn(-c2ccccc2)c(-n2ccnc2)c1C1C(C#N)=C(N)N(c2cccc(O)c2)C2=C1C(=O)CC(C)(C)C2 (configuration not stated) | 200 µg/mL (≈ 376 µM) | 250 µg/mL (≈ 470 µM) | 500 µg/mL (≈ 941 µM) | 1000 µg/mL (≈ 1880 µM) | 200 µg/mL (≈ 376 µM) | 62.5 µg/mL (≈ 118 µM) | 34% | 200 µg/mL (≈ 376 µM) | 38% | 0.034 µg/mL (≈ 0.064 µM) | 500 µg/mL (≈ 941 µM)

— ChEMBL document CHEMBL3232885, “Synthesis, characterization and pharmacological screening of some novel 5-imidazopyrazole incorporated polyhydroquinoline derivatives” (Eur J Med Chem, 2014)
